p97 ATPase inh: inhibitors of human p97 ATPase, primary screen, biochemical. recombinant p97 ATPase, Kinase-Glo ATP luminescence, 3 h. inhibition, % at 8 µM. 220,000 compounds, 0.42% hits. AID 1481, 2009;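 note: 0% = DMSO vehicle and 100% = wells lacking enzyme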
eIF4E-4G inh: eIF4E–eIF4G protein interaction inhibitors, primary screen, biochemical, uHTS, TR-FRET, eIF4GI fragment; Eukaryotic translation initiation factor 4E (Mus musculus) + Eukaryotic translation …; TR-FRET eIF4E-eIF4GI(517-606) binding, 2 h; inhibition, % at 21.7 µM; 220,000 compounds, 0.37% hits;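 active = inhibition above about 30%, limit read from the data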;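 note: 0% = full FRET control wells and 100% = background wells lacking eIF4GI fragment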
Target sequence (P63073 whole entry, looked up, the tested form may be a part): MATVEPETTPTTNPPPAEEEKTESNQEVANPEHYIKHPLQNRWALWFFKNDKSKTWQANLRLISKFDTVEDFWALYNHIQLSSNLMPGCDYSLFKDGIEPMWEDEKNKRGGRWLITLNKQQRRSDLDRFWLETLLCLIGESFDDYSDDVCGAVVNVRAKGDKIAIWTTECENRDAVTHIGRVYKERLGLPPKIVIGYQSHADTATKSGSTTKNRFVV
Target sequence (Q04637 whole entry, looked up, the tested form may be a part): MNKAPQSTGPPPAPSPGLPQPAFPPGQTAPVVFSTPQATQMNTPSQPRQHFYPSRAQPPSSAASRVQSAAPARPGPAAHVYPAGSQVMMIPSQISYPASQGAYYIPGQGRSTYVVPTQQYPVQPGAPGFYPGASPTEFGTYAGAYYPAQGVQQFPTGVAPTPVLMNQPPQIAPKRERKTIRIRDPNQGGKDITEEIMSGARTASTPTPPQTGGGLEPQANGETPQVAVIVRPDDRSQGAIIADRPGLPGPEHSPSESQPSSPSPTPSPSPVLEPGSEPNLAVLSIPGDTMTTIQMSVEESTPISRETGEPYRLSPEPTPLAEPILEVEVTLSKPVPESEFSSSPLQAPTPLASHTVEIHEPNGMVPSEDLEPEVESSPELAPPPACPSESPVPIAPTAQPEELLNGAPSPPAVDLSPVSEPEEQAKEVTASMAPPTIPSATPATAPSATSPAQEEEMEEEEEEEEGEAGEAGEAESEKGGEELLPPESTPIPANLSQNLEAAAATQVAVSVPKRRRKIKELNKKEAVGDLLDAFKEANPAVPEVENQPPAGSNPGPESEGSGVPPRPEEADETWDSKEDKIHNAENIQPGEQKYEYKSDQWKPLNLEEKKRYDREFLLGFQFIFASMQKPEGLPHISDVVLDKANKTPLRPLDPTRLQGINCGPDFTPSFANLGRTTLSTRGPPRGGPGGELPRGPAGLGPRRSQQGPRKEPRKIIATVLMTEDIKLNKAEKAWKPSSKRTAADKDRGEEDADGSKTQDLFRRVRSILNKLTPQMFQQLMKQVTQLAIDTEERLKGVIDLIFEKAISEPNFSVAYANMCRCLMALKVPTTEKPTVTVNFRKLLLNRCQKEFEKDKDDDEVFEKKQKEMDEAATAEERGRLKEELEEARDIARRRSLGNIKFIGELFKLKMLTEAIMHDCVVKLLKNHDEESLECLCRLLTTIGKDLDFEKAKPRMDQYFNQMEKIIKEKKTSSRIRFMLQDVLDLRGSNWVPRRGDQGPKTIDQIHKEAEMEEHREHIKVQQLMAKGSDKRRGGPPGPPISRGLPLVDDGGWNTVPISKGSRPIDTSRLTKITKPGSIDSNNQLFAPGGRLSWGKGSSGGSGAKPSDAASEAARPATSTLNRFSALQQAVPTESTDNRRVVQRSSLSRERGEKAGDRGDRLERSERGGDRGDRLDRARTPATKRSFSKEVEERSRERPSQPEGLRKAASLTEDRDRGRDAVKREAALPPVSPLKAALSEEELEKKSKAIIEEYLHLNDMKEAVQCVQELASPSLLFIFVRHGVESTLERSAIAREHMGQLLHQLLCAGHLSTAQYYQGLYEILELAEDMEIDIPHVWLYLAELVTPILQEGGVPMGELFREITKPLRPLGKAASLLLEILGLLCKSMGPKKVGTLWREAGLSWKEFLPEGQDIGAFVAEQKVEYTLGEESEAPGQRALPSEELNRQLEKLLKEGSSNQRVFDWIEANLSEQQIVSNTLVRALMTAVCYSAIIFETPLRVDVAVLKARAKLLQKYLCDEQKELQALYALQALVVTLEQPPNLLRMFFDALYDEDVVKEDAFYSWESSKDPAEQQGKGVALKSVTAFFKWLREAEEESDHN
NCF1 inh: p47phox/p22phox peptide binding inhibitors, primary screen, biochemical, uHTS, NADPH oxidase regulatory subunit | fluorescence polarization, 2 h | Neutrophil cytosol factor 1 (Homo sapiens), P14598 | 220,000 compounds, 0.53% hits | inhibition, % at 24.7 µM;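 active = inhibition above about 30%, limit read from the data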;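 note: 0% = p47phox with labelled peptide and 100% = labelled peptide alone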
14-3-3 Bad inh: inhibitors of 14-3-3 zeta/Bad binding, primary screen, biochemical, TR-FRET, bovine 14-3-3 zeta; 220,000 compounds, 0.71% hits; inhibition, % at 21.7 µM; 14-3-3 protein zeta/delta (Bos taurus), P63103; TR-FRET 14-3-3zeta/Dy647-pBad peptide displacement, 1 h;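 active = inhibition above about 70%, limit read from the data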;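 note: 0% = full 14-3-3 plus peptide FRET controls and 100% = background without 14-3-3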
UBC9 SUMO inh: inhibitors of in vitro SUMOylation cascade, primary screen, biochemical, HTRF, uHTS | HTRF SUMOylation assay, SAE1/SAE2 + UBC9 | inhibition, % at 35 µM | SUMO-conjugating enzyme UBC9 (Homo sapiens), P63279 | 290,000 compounds, 0.36% hits | AID 2006, 2009; in the data active = inhibition above about 50%, passing the limit was not always enough
Tb MetRS inh: T. brucei MetRS inhibitors, primary screen, biochemical, luminescence. purified T. brucei MetRS, ATP depletion, Kinase-Glo luminescence. methionyl-tRNA synthetase (Trypanosoma brucei brucei). 360,000 compounds, 0.4% hits. inhibition, % at 11.9 µM;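 active = inhibition above a per-plate cutoff of the control wells' mean inhibition plus 3 SD, cut at about 5.5% in these data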;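 note: 0% = DMSO wells median and 100% = median of wells with control inhibitor compound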
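Measured by: Kinase-Glo luciferase luminescence reporting remaining unconsumed ATP. Material: purified T. brucei MetRS enzyme. Doses: 11.9 µM compound single dose, 0.9% DMSO. Medium: HEPES buffer containing pyrophosphatase, BSA, spermine, DTT. Times: 15 min preincubation, 2 h reaction, all 25 °C. Reagent: methionine, ATP and bulk E. coli tRNA.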
Tb MetRS conf: T. brucei MetRS inhibitors, confirmation, biochemical, luminescence. shares compounds with Tb MetRS inh. 1,400 compounds, 93% hits. inhibition, % at 11.9 µM. AID 624412, 2012. T. brucei MetRS enzyme, luminescence (ATP depletion); in the data active = inhibition above about 7%
Jurkat tox: Jurkat T cell cytotoxicity, cytotoxicity control for T. brucei MetRS inhibitor project, luminescence, high throughput; inhibition, % at 8.3 µM; 1,400 compounds, 12% hits; shares compounds with Tb MetRS inh; AID 624413, 2012; Jurkat cells viability, ATP luminescence;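 note: 0% = vehicle and 100% = reference inhibitor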
Tb MetRS inh FP: T. brucei MetRS inhibitors, orthogonal assay for T. brucei MetRS inhibitor project, biochemical, fluorescence polarization; shares compounds with Tb MetRS inh; purified T. brucei MetRS; inhibition, % at 11.9 µM; 1,400 compounds, 44% hits; in the data active = inhibition above about 17%;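 note: 0% = vehicle wells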
The depositor's hits bear a star; . = no result given. An excerpt weighted towards active compounds, which were near 1.6% of everything screened. Cut-off read from the data, not from the text of the source, unless noted: active = inhibition above about 15%; inactive = the rest.

SMILES	p97 ATPase inh	eIF4E-4G inh	NCF1 inh	14-3-3 Bad inh	UBC9 SUMO inh	Tb MetRS inh	Tb MetRS conf	Jurkat tox	Tb MetRS inh FP
Cc1ccc(CNC(=O)[C@H](C)[C@H]2C[C@]2(C)[C@H](NC(=O)OCc2ccccc2)c2ccccc2)o1	1	2	-8	-6	11	0	.	.	.
Cc1ccc(Nc2ncnc3ccccc23)cc1	-2	1	-2	4	4	-1	.	.	.
CCc1ccc(NC(=O)CCS(=O)(=O)c2ccc(Cl)cc2)cc1	.	.	.	.	-14	-1	.	.	.
COC(=O)C1=CN(c2ccc(F)cc2)C(N)=C(C#N)C1c1ccc(-c2ccccc2)cc1 (centres undefined)	.	.	.	.	.	0	.	.	.
O=C(Nc1ccc(C(=O)O)cc1)/C(=C\C=C\c1ccccc1)NC(=O)c1cccc(Br)c1	-4	-1	-24	2	22	12*	20*	2	23*
C[C@H](O)[C@@H]1C(=O)N2CCc3c([nH]c4ccccc34)[C@@H]2C[C@@H]1N(C)S(=O)(=O)c1ccccc1	.	.	.	.	.	27*	23*	5	8
OC(c1cc(F)cc(Cl)c1)c1ncc(-c2ccccc2C(F)(F)F)[nH]1 (centres undefined)	.	.	.	.	.	26*	48*	81*	23*
O=C(CC1Nc2cccc3cccc(c23)NC1=O)Nc1ccccc1 (centres undefined)	11	8	-11	2	81	1	.	.	.
CN(CC(=O)Nc1cccc(F)c1)C(=O)c1ccc(-c2ccc(Cl)cc2)o1	.	.	.	.	41	21*	39*	-10	24*
Cc1ccc(NC(=O)CN(C)C(=O)c2cc(S(=O)(=O)N(C)C)ccc2N2CCCC2)cc1	.	.	.	.	.	49*	78*	5	52*
C/C(CCc1ccc2c(c1)OCO2)=N\NC(=O)c1ccccc1Br	-3	-1	5	6	3	-1	.	.	.
COc1ccc(OC)c(NC(=O)CSc2nc3ccccc3c(=O)n2CC2CCCO2)c1 (centres undefined)	.	.	.	.	8	0	.	.	.
CC1CC(O)C2C3(C)CCCC2(COC3=O)C12CCC1(CCOC1=O)O2 (centres undefined)	.	.	.	.	.	0	.	.	.
O=C(NC1CCCCC1)N1CCCC(c2nc3ccccc3[nH]2)C1 (centres undefined)	2	-5	-7	-21	2	9.2*	16*	-2	9
CCC(C)C(=O)Nc1nc(-c2ccc3c(c2)NC(=O)CO3)cs1 (centres undefined)	-6	0	-7	14	14	0	.	.	.
NC(=O)CSc1nnc(Cc2csc(Nc3ccccc3)n2)n1Cc1ccccc1	-7	17	-4	-11	-13	9.0*	16*	2	1
C=CCn1c(Cc2nc3ccc(Cl)cc3[nH]2)n[nH]c1=S	6	3	-5	-1	5	6.7*	21*	0	15
Cn1c(O)c(N=NC(=O)c2ccccc2O)c2ccccc21	-1	1	-7	0	13	1	.	.	.
CC1(C(=O)NCc2ccccc2)CCC(=O)N1CCCn1ccnc1 (centres undefined)	.	.	.	.	.	-1	.	.	.
COc1ccc(NC(=S)N2CCC(c3nc4ccc(Cl)cc4[nH]3)CC2)c(OC)c1	1	3	-18	-16	-22	15*	36*	1	24*
O=C(CNc1cccc2ccccc12)N/N=C/c1ccc[nH]1	3	0	-11	0	0	9.8*	65*	64*	44*
Cc1ccc2[nH]c(=O)c(CN(CCN3CCOCC3)C(=O)Nc3ccc(F)cc3)cc2c1	2	2	-6	-6	15	5.9*	9.1*	3	0
O=C(CCN(CCO)Cc1ccccc1)Nc1ccc(Br)cc1	3	0	-1	31	16	20*	40*	0	15
COc1ccc(S(=O)(=O)NC2CC2)cc1-n1cnnn1	3	0	-7	-10	7	0	.	.	.
COc1cccc(N=C2SC(CC(=O)Nc3ccccc3)C(=O)N2Cc2ccccn2)c1 (centres undefined)	1	2	-21	2	-16	6.6*	11*	3	9
SMILES	p97 ATPase inh	eIF4E-4G inh	NCF1 inh	14-3-3 Bad inh	UBC9 SUMO inh	Tb MetRS inh	Tb MetRS conf	Jurkat tox	Tb MetRS inh FP
C[C@H](O)[C@@H]1CN2CCc3c([nH]c4ccccc34)[C@@H]2C[C@@H]1N(C)Cc1cc(Cl)cc(Cl)c1	.	.	.	.	.	34*	71*	0	37*
c1ccc2nc3c(nc2c1)c1ccccc1n3CCN1CCOCC1	-5	8	-11	-3	18	-1	.	.	.
Clc1ccc(CN=C2Nc3ccccc3CS2)cc1	4	-4	-17	8	-38	12*	25*	2	14
COCCOC(=O)N1CCCCC1c1cc(C(=O)Nc2cccc3c2CCCC3)no1 (centres undefined)	.	.	.	.	.	0	.	.	.
CCOC(=O)N1CCN(C(=O)C[C@@H]2C[C@@]3(C(=O)OC)CC(C)(C)CC=C3N(Cc3ccccc3)C2=O)CC1	.	.	.	.	.	-1	.	.	.
Cc1[nH]c2ccc(Br)cc2c(=O)c1CN1CCCCCC1	.	.	.	.	2	60*	82*	4	52*
COC(=O)[C@H](Cc1c[nH]c2ccccc12)NC(=O)NCc1ccc(OC)cc1	.	.	.	.	9	6.6*	15*	-4	4
Oc1cccc2cnccc12	4	-1	-22	-9	26	-1	.	.	.
N#Cc1ccc(N=c2ssnc2Cl)cc1	-5	26	21	31	-1	0	.	.	.
CCCCn1nnnc1C(c1cccc2ccccc12)N1CCN(C/C=C/c2ccccc2)CC1 (centres undefined)	.	.	.	.	.	0	.	.	.
CCOc1ccccc1-n1nnnc1SCC(=O)N1CCCC1=O	.	.	.	.	.	0	.	.	.
O=S(=O)(c1ccccc1)c1nc(Nc2cccc(O)c2)sc1Cl	6	2	-21	0	-28	10*	20*	18*	6
CCc1nc2c(OCc3ccc(F)cc3)cccn2c1N(C)C(=O)c1ccc(C)cc1	.	.	.	.	.	0	.	.	.
